Measured values from ChEMBL document CHEMBL1146375, “Synthetic studies on novel benzimidazolopeptides with antimicrobial, cytotoxic and anthelmintic potential” (2007).
≈ marks a conversion by molar mass, not a printed value.

Legend:
[1] = system: Eudrilus; test: Anthelmintic activity against Eudrilus sp. assessed as mean death time; format: functional
Outline: (§1)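 Earthworms exposed to test suspensions at 2 mg mL−1, prepared by triturating compound with Tween 80 (0.5%) and distilled water, stirring 30 min, then diluting to 0.2% w/v. Mebendazole suspension was made the same way. Death was confirmed by moving worms into 50 °C warm water and looking for movement. Mean death time (min) taken from triplicate sets.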

[2] = system: Eudrilus; test: Anthelmintic activity against Eudrilus sp. assessed as mean paralyzing time; format: functional
Outline: (§2)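 Earthworms exposed to test suspensions at 2 mg mL^-1 (0.2% w/v), made by triturating compound with Tween 80 (0.5%) and distilled water, then mechanically stirred 30 min. Mebendazole suspension prepared alike as reference. Paralysis and death times recorded; death confirmed by no movement in 50 °C water. Means from triplicate sets.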

[3] = system: Pontoscolex corethrurus; test: Anthelmintic activity against Pontoscolex corethrurus ICARBC 408 assessed as mean paralyzing time; format: functional; outline: as §2
[4] = system: Pseudomonas aeruginosa; test: Antibacterial activity against Pseudomonas aeruginosa NCIM 2034 after 18 hrs by tube dilution method; format: functional; conditions: NCIM 2034, 18 h
Outline: (§3)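 Tube dilution MIC. Stock diluted in sterile broth to seven concentrations from 200 to 3.1 […]. Each tube inoculated with one loopful of test bacterium and incubated 18 h at 37 °C. MIC read from presence or absence of growth.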

[5] = system: Pseudomonas aeruginosa; test: Antibacterial activity against Pseudomonas aeruginosa NCIM 2034 after 18 hrs by disc diffusion method; format: functional
Outline: (§4)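 Modified Kirby-Bauer disc diffusion. Plates inoculated with spore suspension (about 6 × 10⁴ spores mL^-1). Sterile 6 mm paper discs carried test samples at 10 mg mL^-1; ciprofloxacin disc as reference, DMF disc as negative control. Plates held 18 h at 37 °C. Inhibition zone diameters (mm) averaged over triplicate sets.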

[6] = system: Microsporum audouinii; test: Antifungal activity against Microsporum audouinii MUCC 545 after 48 hrs by tube dilution method; format: functional
Outline: (§5)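 Tube dilution MIC as for bacteria (seven concentrations, 200–3.1 […]), with DMSO in place of DMF. Tubes inoculated with fungal culture and incubated 48 h at 37 °C. MIC read from presence or absence of growth.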

[7] = system: Microsporum audouinii; test: Antifungal activity against Microsporum audouinii MUCC 545 after 48 hrs by disc diffusion method; format: functional
Outline: (§6)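 Agar well diffusion on plates inoculated with spore suspension in normal saline from cultures on Sabouraud's broth. Wells punched and loaded with test samples or griseofulvin at 10 mg mL^-1, with DMSO as negative control. Incubated 48 h at 37 °C.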

[8] = system: Pontoscolex corethrurus; test: Anthelmintic activity against Pontoscolex corethrurus ICARBC 408 assessed as mean death time; format: functional; outline: as §1
[9] = system: Candida albicans; test: Antifungal activity against Candida albicans MUCC 29 after 48 hrs by tube dilution method; format: functional; outline: as §5
[10] = system: Staphylococcus aureus; test: Antibacterial activity against Staphylococcus aureus NCIM 2079 after 18 hrs by tube dilution method; format: functional; conditions: NCIM 2079, 18 h; outline: as §3
[11] = system: Trichophyton benhamiae; test: Antifungal activity against Trichophyton mentagrophytes MUCC 665 after 48 hrs by tube dilution method; format: functional, Arthroderma benhamiae; outline: as §5
[12] = Anthelmintic activity against Megascoplex konkanensis ICARBC 211 assessed as mean death time; format: functional; outline: as §2
[13] = system: Escherichia coli; test: Antibacterial activity against Escherichia coli NCIM 2065 after 18 hrs by disc diffusion method; format: functional; outline: as §4
[14] = system: Trichophyton benhamiae; test: Antifungal activity against Trichophyton mentagrophytes MUCC 665 after 48 hrs by disc diffusion method; format: functional, Arthroderma benhamiae; outline: as §6
[15] = system: Candida albicans; test: Antifungal activity against Candida albicans MUCC 29 after 48 hrs by disc diffusion method; format: functional; outline: as §6
[16] = system: Bacillus subtilis; test: Antibacterial activity against Bacillus subtilis NCIM 2063 after 18 hrs by disc diffusion method; format: functional; outline: as §4
[17] = Growth inhibition of DLA cells at 250 ug/mL after 3 hrs; format: functional; conditions: Mus musculus
Outline: (§7)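 DLA and EAC cells passaged intraperitoneally in albino mice, harvested after 15–20 days and adjusted to 1 × 10⁶ cells/mL. Dilutions in Dulbecco's medium (500–31.25, some down to 3.91 µg/mL; 5-FU reference) mixed 1:1 with cells and held 3 h at 37 °C. Trypan blue exclusion gave % growth inhibition; CTC50 by graphical extrapolation.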

[18] = system: Aspergillus niger; test: Antifungal activity against Aspergillus niger MUCC 177 after 48 hrs by disc diffusion method; format: functional; outline: as §6
[19] = system: Escherichia coli; test: Antibacterial activity against Escherichia coli NCIM 2065 after 18 hrs by tube dilution method; format: functional; conditions: NCIM 2065, 18 h
[20] = system: Staphylococcus aureus; test: Antibacterial activity against Staphylococcus aureus NCIM 2079 after 18 hrs by disc diffusion method; format: functional; outline: as §4
[21] = Anthelmintic activity against Megascoplex konkanensis ICARBC 211 assessed as mean paralyzing time; format: functional; outline: as §2
[22] = system: Bacillus subtilis; test: Antibacterial activity against Bacillus subtilis NCIM 2063 after 18 hrs by tube dilution method; format: functional; conditions: NCIM 2063, 18 h; outline: as §3
[23] = Growth inhibition of DLA cells at 62.5 ug/mL after 3 hrs; format: functional; conditions: Mus musculus; outline: as §7
[24] = Growth inhibition of EAC cells at 500 ug/mL after 3 hrs; format: functional; conditions: Mus musculus, Ehrlich; outline: as §7
[25] = Growth inhibition of DLA cells after 3 hrs; format: functional; conditions: Mus musculus; outline: as §7
[26] = Growth inhibition of EAC cells at 62.5 ug/mL after 3 hrs; format: functional; conditions: Mus musculus, Ehrlich; outline: as §7
[27] = Growth inhibition of EAC cells after 3 hrs; format: functional; conditions: Mus musculus, Ehrlich; outline: as §7
[28] = Growth inhibition of DLA cells at 500 ug/mL after 3 hrs; format: functional; conditions: Mus musculus; outline: as §7
[29] = Growth inhibition of DLA cells at 31.25 ug/mL after 3 hrs; format: functional; conditions: Mus musculus; outline: as §7
[30] = Growth inhibition of EAC cells at 250 ug/mL after 3 hrs; format: functional; conditions: Mus musculus, Ehrlich; outline: as §7
[31] = Growth inhibition of EAC cells at 125 ug/mL after 3 hrs; format: functional; conditions: Mus musculus, Ehrlich; outline: as §7
[32] = Growth inhibition of EAC cells at 31.25 ug/mL after 3 hrs; format: functional; conditions: Mus musculus, Ehrlich; outline: as §7
[33] = Growth inhibition of DLA cells at 125 ug/mL after 3 hrs; format: functional; conditions: Mus musculus; outline: as §7

Structure (SMILES) | Time [1] | Time [2] | Time [3] | MIC [4] | inhibition zone (IZ) [5] | MIC [6] | inhibition zone (IZ) [7] | Time [8] | MIC [9] | MIC [10] | MIC [11] | TIME [12] | inhibition zone (IZ) [13] | inhibition zone (IZ) [14] | inhibition zone (IZ) [15] | inhibition zone (IZ) [16] | inhibition zone (IZ) [18] | MIC [19] | inhibition zone (IZ) [20] | TIME [21] | other results
COC(=O)[C@@H]1CCCN1C(=O)c1ccc(-c2nc3cc(C)c(C)cc3[nH]2)cc1 | 45.34 min | 32.25 min | 35.57 min | 6 µg/mL (≈ 15.9 µM) | 22 mm | 25 µg/mL (≈ 66.2 µM) | 9 mm | 50.26 min | 6 µg/mL (≈ 15.9 µM) | 12.5 µg/mL (≈ 33.1 µM) | 6 µg/mL (≈ 15.9 µM) | 0.676 h | 17 mm | 13 mm | 16 mm | 13 mm | 17 mm | 12.5 µg/mL (≈ 33.1 µM) | 11 mm | 0.473 h | inhibition at 250 µg/mL [17]: 18.4%; MIC [22]: 6 µg/mL (≈ 15.9 µM)
COC(=O)[C@H](CCCNC(=N)N[N+](=O)[O-])NC(=O)[C@@H]1CCCN1C(=O)c1cc(I)c(-c2nc3cc(C)c(C)cc3[nH]2)c(I)c1 | 30.02 min | 19.43 min | 22.77 min | 6 µg/mL (≈ 7.23 µM) | 27 mm | 25 µg/mL (≈ 30.1 µM) | 10 mm | 34.45 min | 6 µg/mL (≈ 7.23 µM) | 12.5 µg/mL (≈ 15.1 µM) | 6 µg/mL (≈ 7.23 µM) | 0.439 h | 18 mm | 12 mm | 23 mm | 17 mm | 14 mm | 12.5 µg/mL (≈ 15.1 µM) | 12 mm | 0.299 h | inhibition at 62.5 µg/mL [23]: 28.9%; inhibition at 500 µg/mL [24]: 100%; CC50 [25]: 114 µM; inhibition at 62.5 µg/mL [26]: 35.7%; CC50 [27]: 84.3 µM; inhibition at 500 µg/mL [28]: 84.2%; inhibition at 31.25 µg/mL [29]: 15.8%; inhibition at 250 µg/mL [30]: 100%; inhibition at 125 µg/mL [31]: 100%; inhibition at 31.25 µg/mL [32]: 21.4%; inhibition at 250 µg/mL [17]: 68.4%; inhibition at 125 µg/mL [33]: 52.6%; MIC [22]: 6 µg/mL (≈ 7.23 µM)
COC(=O)[C@H](Cc1ccccc1)NC(=O)c1cc(-c2nc3cc(C)c(C)cc3[nH]2)ccc1O | 37.74 min | 26.78 min | 30.34 min | 6 µg/mL (≈ 13.5 µM) | 24 mm | 25 µg/mL (≈ 56.4 µM) | 9 mm | 42.56 min | 6 µg/mL (≈ 13.5 µM) | 12.5 µg/mL (≈ 28.2 µM) | 6 µg/mL (≈ 13.5 µM) | 0.592 h | 17 mm | 15 mm | 17 mm | 14 mm | 17 mm | 12.5 µg/mL (≈ 28.2 µM) | 10 mm | 0.437 h | MIC [22]: 6 µg/mL (≈ 13.5 µM)
Cc1cc2nc(-c3ccc(O)c(C(=O)N[C@@H](C)C(=O)N[C@H](C(=O)N[C@@H](C)C(=O)O)C(C)C)c3)[nH]c2cc1C | 36.14 min | 25.18 min | 29.65 min | 6 µg/mL (≈ 11.5 µM) | 21 mm | 6 µg/mL (≈ 11.5 µM) | 11 mm | 41.6 min | 6 µg/mL (≈ 11.5 µM) | 25 µg/mL (≈ 47.7 µM) | 6 µg/mL (≈ 11.5 µM) | 0.57 h | 17 mm | 15 mm | 19 mm | 14 mm | 17 mm | 25 µg/mL (≈ 47.7 µM) | 11 mm | 0.42 h | MIC [22]: 6 µg/mL (≈ 11.5 µM)
COC(=O)[C@H](Cc1cnc[nH]1)NC(=O)c1cc(I)c(-c2nc3cc(C)c(C)cc3[nH]2)c(I)c1 | 46.3 min | 34.34 min | 34.14 min | 6 µg/mL (≈ 8.97 µM) | 24 mm | 25 µg/mL (≈ 37.4 µM) | 11 mm | 47.82 min | 6 µg/mL (≈ 8.97 µM) | 12.5 µg/mL (≈ 18.7 µM) | 12.5 µg/mL (≈ 18.7 µM) | 0.758 h | 18 mm | 12 mm | 18 mm | 16 mm | 14 mm | 12.5 µg/mL (≈ 18.7 µM) | 12 mm | 0.488 h | MIC [22]: 6 µg/mL (≈ 8.97 µM)
